In PMC5651997 (Chemosphere, 2017):

Legend:
D. magna [1] = experiment: 48 h acute toxicity test, single chemicals; format: in vivo, Daphnia magna; details: for LC50: read-out: LC50 (μM)(95% CI)
Daphnia HR96 = details: ref Karimullina et al., 2012; cited from earlier work
detoxification genes = experiment: RNA sequencing, differential gene expression after atrazine exposure; format: in vivo, Daphnia magna; details: 40 μM atrazine, 96 h
[2] = system: detoxification and sphingolipid homeostasis genes; experiment: qPCR confirmation of differential gene expression; format: in vivo, Daphnia magna; details: 20 or 40 μM atrazine, 96 h, at least one of the concentrations
Method in brief: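 RNA stabilised and stored at −80°C; 2 μg reverse-transcribed with MMLV. SYBR Green qPCR; efficiency from a 1:1–1:1024 dilution series of pooled untreated and treated samples; triplicate 1:15-diluted samples quantified.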

D. magna [3] = format: in vivo, Daphnia magna; details: neonates, 48 h, 40 μM atrazine
[4] = 48 h acute toxicity test, single chemicals; format: in vivo, Daphnia magna; details: Daphnia magna, in vivo, LC50 (μM)(95% CI)
[5] = neonates (<24 h old), 48 h, chemical individually, (95% CI)
[6] = neonates (<24 h old), 48 h, chemical individually

With `Oc1cc(Cl)ccc1Oc1ccc(Cl)cc1Cl` [triclosan] the Hillslope (D. magna [1]; [5]) was −4.365 (−6.091 to −3.083) and the LC50 (D. magna [1]; [6]) was 1.08 µM.

For `CCOP(=S)(OCC)Oc1ccc([N+](=O)[O-])cc1` [parathion], the Hillslope (D. magna [1]; [5]) was −4.831 (−8.368 to −1.294) and the LC50 (D. magna [1]; [6]) was 0.0122 µM.

With `CC(C)(c1ccc(O)cc1)c1ccc(O)cc1` [BPA, bisphenol A] the Hillslope (D. magna [1]; [5]) was −6.891 (−10.34 to −3.438).

In the case of `CCNc1nc(Cl)nc(NC(C)C)n1` [atrazine], the “potency for activating Daphnia HR96” value (Daphnia HR96) is given as “greatest potency”, the “logFC, GST 1” value (detoxification genes; glutathione metabolism pathway) is given as 1.33 and the “logFC, aminopeptidase” value (detoxification genes; glutathione metabolism pathway) is given as 1.13. For the same compound, the “number of significantly down-regulated genes” value (detoxification genes; of 26,646 genes identified) was 441, the “number of significantly up-regulated genes” value (detoxification genes; of 26,646 genes identified) was 675 and the “expression of two GSTs, cyp370a9, ADH-A and two sphingomyelinases by qPCR” value [2] was “significantly up-regulated”.

With `O=S1OCC2C(CO1)C1(Cl)C(Cl)=C(Cl)C2(Cl)C1(Cl)Cl` (centres unmarked) [endosulfan] the “drop of LC50 in atrazine-containing binary mixture vs chemical alone” value (D. magna [3]) was 60% and the Hillslope (D. magna [1]; [5]) was −8.310 (−10.52 to −6.098).

In the case of `CCOP(=S)(OCC)Oc1nc(Cl)c(Cl)cc1Cl` [chlorpyrifos], the Hillslope (D. magna [1]; [5]) is reported as −2.498 (−3.795 to −1.496).

For `CCCCCCCCCc1ccc(O)cc1` [p-nonylphenol], the “drop of LC50 in atrazine-containing binary mixture vs chemical alone” value (D. magna [3]) was 25%, the LC50 [4] was 1.94 µM and the Hillslope (D. magna [1]; Daphnia magna, in vivo) was −5.895 (−8.000 to −3.790).
